Test results reported in ChEMBL document CHEMBL1153633, “Synthesis and biological activity of alpha-galactosyl ceramide KRN7000 and galactosyl (alpha1-->2) galactosyl ceramide” (Bioorg Med Chem Lett, 2009).
Active and inactive are the calls of the source. The rule behind the calls is not given here.

How the values were obtained:
Type in all cases: functional, cell-based
[1] = Activation of human BM2a.3 cells co-cultured with CD1d-expressing U937 cells assessed as IFN-gamma release after 16 hrs by ELISA; conditions: U-937
Outline: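 Human iNKT clone BM2a.3 (2.5×10^4) co-cultured with 2.5×10^4 U937 cells and a range of lipid concentrations; cytokines in culture supernatants measured by ELISA after 16 h.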

[2] = test system: DN32; experiment: Activation of mouse DN32 cells in co-cultured with plate bound antigen presenting cell free CD1d-FC fusion protein assessed as IL-2 release after 16 hrs by ELISA
Outline: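 Plate-bound murine recombinant CD1d-Fc fusion protein loaded with lipid for 16 h, then washed; 5×10^4 iNKT hybridoma cells added per well, with no APC. Cytokines in culture supernatants measured by ELISA.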

[3] = test system: RAW; experiment: Activation of mouse DN32 cells in co-cultured with CD1d-transfected RAW cells assessed as IL-2 release after 16 hrs by ELISA
Outline: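 Mouse iNKT hybridoma DN32 (5×10^4) co-cultured with 5×10^4 RAW cells, CD1d-transfected or untransfected, across a range of lipid concentrations; supernatant cytokines measured by ELISA at 16 h.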

[4] = test system: RAW; experiment: Activation of mouse DN32 cells co-cultured with CD1d-transfected RAW cells assessed as IL-2 release at 100 ng/ml fixed and then pulsed for 3 hrs measured after 16 hrs by ELISA
Outline: (§1)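 CD1d-transfected RAW cells were handled in one of two orders. In one, they were pulsed with 100 ng/ml lipid for 3 h, washed, then fixed with glutaraldehyde. In the other, they were fixed first, then pulsed for 3 h. 10^5 APC were co-cultured with 10^5 iNKT hybridoma cells for 16 h, and supernatant cytokines were measured by ELISA.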

[5] = test system: RAW; experiment: Activation of mouse DN32 cells co-cultured with CD1d-transfected RAW cells assessed as IL-2 release at 100 ng/ml pulsed for 3 hrs and then fixed measured after 16 hrs by ELISA; outline: as §1

Compound: CCCCCCCCCCCCCCCCCCCCCCCCCC(=O)N[C@@H](CO[C@H]1O[C@H](CO)[C@H](O)[C@H](O)[C@H]1O[C@H]1O[C@H](CO)[C@H](O)[C@H](O)[C@H]1O)[C@H](O)[C@H](O)CCCCCCCCCCCCCC
- Activity [1]: Active
- Activity [2]: inactive
- Activity [3]: Active
- Activity [4]: inactive
- Activity [5]: Active

Compound: CCCCCCCCCCCCCCCCCCCCCCCCCC(=O)N[C@@H](CO[C@H]1O[C@H](CO)[C@H](O)[C@H](O)[C@H]1O)[C@H](O)[C@H](O)CCCCCCCCCCCCCC
- Activity [1]: Active
- Activity [2]: Active
- Activity [3]: Active
- Activity [4]: Active
- Activity [5]: Active
